Results taken from ChEMBL document CHEMBL1138954, “Cyclobutane derivatives as potent NK1 selective antagonists” (Bioorg Med Chem Lett, 2006).

How the values were obtained:
[1] = target: Substance-P receptor (Homo sapiens, UniProt P25103); test: Displacement of [3H]Sar-Met substance P from human recombinant NK1 receptor expressed in CHO cells; assay type: cell-based
In short: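 Membranes from CHO cells expressing recombinant human NK1 receptor. Radioligand was [³H]-Sar-Met substance P at about its experimentally derived Kd. Ki was calculated with the Cheng–Prusoff equation. Values are the mean of two or three independent determinations.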

[2] = tested on: Meriones unguiculatus; test: Inhibition of GR-73632-induced foot tapping in Mongolian gerbil at 1 mg/kg, po after 4 hrs; assay type: functional
In short: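 Female Mongolian gerbils were dosed orally in 0.4% methylcellulose/distilled water before icv injection of GR73632 (3 pmol in 5 μl). After recovery from anaesthesia, animals were placed in clear boxes for 5 min. Duration of rhythmic hind-foot tapping was timed and expressed as percent decrease (% inhibition).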

[3] = target: T1, Substance-K receptor (Homo sapiens) (UniProt P21452); test: Inhibition of [3H]neurokinin A binding to human recombinant NK2 receptor in CHO cells at 3 uM; assay type: cell-based
T1 sequence (whole entry): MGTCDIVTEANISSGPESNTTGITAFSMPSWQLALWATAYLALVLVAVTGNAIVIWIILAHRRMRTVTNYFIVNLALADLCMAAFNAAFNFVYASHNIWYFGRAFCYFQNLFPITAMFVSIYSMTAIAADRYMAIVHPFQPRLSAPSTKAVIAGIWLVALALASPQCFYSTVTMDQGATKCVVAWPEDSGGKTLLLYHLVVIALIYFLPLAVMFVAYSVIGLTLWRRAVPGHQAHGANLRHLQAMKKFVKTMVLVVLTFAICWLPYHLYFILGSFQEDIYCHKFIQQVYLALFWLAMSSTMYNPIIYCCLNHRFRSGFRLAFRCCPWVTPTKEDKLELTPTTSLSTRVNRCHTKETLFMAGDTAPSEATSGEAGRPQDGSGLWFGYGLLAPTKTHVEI
In short: (§1)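 Competition binding used membranes of CHO cells carrying recombinant human NK2 receptor. [³H]neurokinin A was the ligand, at a concentration near its experimentally derived Kd. Data are the average of two or three independent determinations.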

[4] = target: T2, Neuromedin-K receptor (Homo sapiens, UniProt P29371); test: Displacement of [3H]neurokinin B from human recombinant NK3 receptor in CHO cells; assay type: cell-based; conditions: in the assay text read “[125I]neurokinin B” for “[3H]neurokinin B”
T2 sequence (P29371 whole entry): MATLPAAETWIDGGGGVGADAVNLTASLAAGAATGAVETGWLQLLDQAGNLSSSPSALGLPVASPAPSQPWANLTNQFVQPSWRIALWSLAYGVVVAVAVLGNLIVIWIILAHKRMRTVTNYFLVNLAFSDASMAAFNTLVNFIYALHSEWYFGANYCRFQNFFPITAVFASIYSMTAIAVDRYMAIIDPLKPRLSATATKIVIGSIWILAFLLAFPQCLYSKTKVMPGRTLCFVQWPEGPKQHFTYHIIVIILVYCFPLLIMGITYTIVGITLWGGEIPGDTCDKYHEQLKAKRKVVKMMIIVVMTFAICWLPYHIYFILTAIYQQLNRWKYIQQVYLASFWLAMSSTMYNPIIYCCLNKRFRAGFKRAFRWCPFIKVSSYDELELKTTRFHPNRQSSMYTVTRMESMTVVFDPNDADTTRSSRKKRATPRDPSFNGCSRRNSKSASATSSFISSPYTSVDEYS
In short: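 Membrane preparations came from CHO cells expressing recombinant human NK3 receptor. Labelled neurokinin B ligand was used near its experimentally derived Kd. Ki was obtained by the Cheng–Prusoff equation. Values are the average of two or three independent determinations.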

[5] = target: T2, Neuromedin-K receptor; test: Displacement of [125I]neurokinin B from human recombinant NK3 receptor in CHO cells
[6] = target: T1, Substance-K receptor (Homo sapiens); test: Inhibition of [3H]neurokinin A binding to human recombinant NK2 receptor in CHO cells at 0.3 uM; assay type: cell-based; in short: as §1

Substance-P receptor, sequence (P25103 whole entry): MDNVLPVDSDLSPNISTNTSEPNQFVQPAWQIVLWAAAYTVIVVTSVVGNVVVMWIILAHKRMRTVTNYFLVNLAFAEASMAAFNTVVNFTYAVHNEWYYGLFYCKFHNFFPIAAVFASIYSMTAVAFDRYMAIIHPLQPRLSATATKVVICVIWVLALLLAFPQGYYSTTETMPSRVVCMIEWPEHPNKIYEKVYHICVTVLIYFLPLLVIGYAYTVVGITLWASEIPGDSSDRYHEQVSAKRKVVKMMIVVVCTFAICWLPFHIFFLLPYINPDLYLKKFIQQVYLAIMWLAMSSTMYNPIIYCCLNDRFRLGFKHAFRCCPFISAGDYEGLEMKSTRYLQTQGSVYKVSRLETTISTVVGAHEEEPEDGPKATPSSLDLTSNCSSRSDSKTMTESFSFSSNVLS

| Structure (SMILES) | Ki [1] [nM] | inhibition [3] [%] | Ki [4] [nM] | Ki [5] [nM] | inhibition [6] [%] | inhibition in vivo at 1 mg/kg [2] [%] |
| --- | --- | --- | --- | --- | --- | --- |
| C[C@@H](OC[C@]1(c2ccccc2)C[C@](N)(C(=O)N2CCCC2)C1)c1cc(C(F)(F)F)cc(C(F)(F)F)c1 | 1.3 | – | – | – | – | 13 |
| C[C@@H](OCC1(c2ccccc2)CC(NCc2n[nH]c(O)n2)C1)c1cc(C(F)(F)F)cc(C(F)(F)F)c1 (stereo partly drawn) | 0.5 | – | – | – | – | 22 |
| C[C@@H](OC[C@]1(c2ccccc2)C[C@](N)(C(=O)N(C)C)C1)c1cc(C(F)(F)F)cc(C(F)(F)F)c1 | 3.3 | – | – | – | – | 79 |
| C[C@@H](OC[C@]1(c2ccccc2)C[C@H](N2CCCC2=O)C1)c1cc(C(F)(F)F)cc(C(F)(F)F)c1 | 0.3 | – | – | – | – | 3 |
| C[C@@H](OC[C@]1(c2ccccc2)C[C@@H](N2CCCC2=O)C1)c1cc(C(F)(F)F)cc(C(F)(F)F)c1 (mixture of isomers) | 0.4 | – | – | – | – | 41 |
| C[C@@H](OC[C@]1(c2ccccc2)C[C@](N)(C(N)=O)C1)c1cc(C(F)(F)F)cc(C(F)(F)F)c1 | 1 | – | – | – | – | 81 |
| C[C@@H](OCC1(c2ccccc2)CC(NCc2ccccc2)C1)c1cc(C(F)(F)F)cc(C(F)(F)F)c1 (stereo partly drawn) | 0.3 | – | – | – | – | 25 |
| C[C@@H](OC[C@]1(c2ccccc2)C[C@](N)(C(=O)N2CCCCC2)C1)c1cc(C(F)(F)F)cc(C(F)(F)F)c1 | 1.3 | – | – | – | – | 15 |

Further lines, with some results ahead:

| Ki [1] [nM] | inhibition [3] [%] | Ki [4] [nM] | Ki [5] [nM] | inhibition [6] [%] | Structure (SMILES) | inhibition in vivo at 1 mg/kg [2] [%] |
| --- | --- | --- | --- | --- | --- | --- |
| 0.02 | 25 | 4050 | – | – | C[C@@H](OCC1(c2ccccc2)CC(N)C1)c1cc(C(F)(F)F)cc(C(F)(F)F)c1 (stereo partly drawn) | 21 |
| 0.1 | 26 | – | 631 | – | CC(=O)N[C@H]1C[C@@](CO[C@H](C)c2cc(C(F)(F)F)cc(C(F)(F)F)c2)(c2ccccc2)C1 | 23 |
| 1 | – | 2000 | – | 1.2 | CNC(=O)[C@]1(N)C[C@@](CO[C@H](C)c2cc(C(F)(F)F)cc(C(F)(F)F)c2)(c2ccccc2)C1 | 98 |
| 2.4 | – | – | – | – | C[C@@H](OCC1(c2ccccc2)CC(=O)C1)c1cc(C(F)(F)F)cc(C(F)(F)F)c1 | 11 |
| 0.5 | – | – | – | – | CNC(=O)[C@]1(N)C[C@](CO[C@H](C)c2cc(C(F)(F)F)cc(C(F)(F)F)c2)(c2ccccc2)C1 | 58 |
| 0.43 | – | – | – | – | C[C@@H](OC[C@]1(c2ccccc2)C[C@@](N)(C(N)=O)C1)c1cc(C(F)(F)F)cc(C(F)(F)F)c1 | 30 |
| 0.4 | 23 | – | 2130 | – | CC(=O)N[C@H]1C[C@](CO[C@H](C)c2cc(C(F)(F)F)cc(C(F)(F)F)c2)(c2ccccc2)C1 | 25 |
